One assay concerns B16. The experiment in a line: Inhibition of murine B16 melanoma cell proliferation measured by the MTT assay. Type of assay: functional, cell-based. To be noted: Mus musculus. The gist of the method: (§1)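 Murine L1210 leukemia and B16 melanoma cells were grown in RPMI 1640 with 10% fetal calf serum, 2 mM L-glutamine, penicillin/streptomycin and 10 mM HEPES (pH 7.4). Cells were exposed to nine serial drug dilutions in triplicate for about four doubling times (L1210 48 h, B16 96 h), then read by microculture tetrazolium (MTT) assay. IC50 is the concentration halving optical density versus untreated controls, averaged over ≥2 independent experiments.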
A general note: Tetrazolium assays rely on reduction of a dye to a coloured formazan, in cell work by metabolically active cells.

A further assay concerns L1210. The experiment in a line: Inhibition of murine L1210 leukemia cell proliferation measured by the MTT assay. Format: functional, cell-based. To be noted: Mus musculus. The procedure, abridged: as §1
Assay [1] concerns Mus musculus. The experiment in a line: Long-term survivors among 21 mice infected with P388 leukemia, scored on day 60 at 160-320 mg/kg dose on day 1. Type of assay: functional. The procedure, abridged:
(§2)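 B6D2F1 mice in groups of 6–7 were inoculated ip on day 0 with 10^6 P388 cells. Dihydrochloride salts were dissolved in water and given iv on day 1 or on days 1, 5 and 9. Doses ranged from a low nontoxic dose to a toxic one. Long-term survivors were counted at day 60.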

In assay [2] the test system is Mus musculus. In words: Percent median survival time of mice injected with P388 leukemia, at a subcutaneous compound dose of 160-320 mg/kg. Type of assay: functional.
In assay [3] the test system is Mus musculus. The experiment in a line: Long-term survivors among 21 mice infected with B16 melanoma, scored on day 90 at 10 mg/kg dose on days 1-9.
Assay [4] concerns Mus musculus. The experiment in a line: Percent median survival time of mice injected with P388 leukemia, at a intravenous compound dose of 80 mg/kg.
For assay [5], the system named is Mus musculus. The experiment in a line: Percent median survival time of mice injected with B16 melanoma, at a intraperitoneal compound dose of 10 mg/kg.
Assay [6] concerns Mus musculus. The experiment in a line: Long-term survivors among 12 mice infected with P388 leukemia, scored on day 60 at 80 mg/kg dose on day 1. Format: functional. The gist of the method:
as §2

Assay [7] relates to Mus musculus. In words: Long-term survivors among 12 mice infected with P388 leukemia, scored on day 60 at 80 mg/kg dose on day 1, 5, 9. Type of assay: functional. The gist of the method: as §2
The subject of assay [8] is Mus musculus. In words: Long-term survivors among 14 mice infected with B16 melanoma, scored on day 90 at 5 mg/kg dose. Type of assay: functional. The procedure, abridged: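 B6D2F1 mice were inoculated ip on day 0 with B16 tumor brei (1 g tumor in 10 mL 0.9% NaCl). Compounds were given ip daily on days 1–9. Long-term survivors were scored at day 90.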
The test system of assay [9] is Mus musculus. The experiment in a line: Percent median survival time of mice injected with B16 melanoma, at a intraperitoneal compound dose of 5 mg/kg.
Assay [10] concerns Mus musculus. In words: Percent median survival time of mice injected with P388 leukemia, at a intravenous compound dose of 80 mg/kg on day1.
For assay [11], the system named is Mus musculus. The experiment in a line: Percent median survival time of mice injected with P388 leukemia, at a intravenous compound dose of 80 mg/kg on day1,5,9.
In assay [12] the test system is Mus musculus. In words: Long-term survivors among 13 mice infected with P388 leukemia, scored on day 60 at 80 mg/kg dose on day 1. Type of assay: functional. The gist of the method: as §2
Assay [13] deals with Mus musculus. In words: Percent median survival time of mice injected with P388 leukemia, at a subcutaneous compound dose of 40 mg/kg. Format: functional.
Assay [14] relates to Mus musculus. The experiment in a line: Long-term survivors among 13 mice infected with B16 melanoma, scored on day 90 at 10 mg/kg dose on days 1-9.
Assay [15] deals with Mus musculus. In words: Long-term survivors among 6 mice infected with P388 leukemia, scored on day 60 at 5 mg/kg dose. Format: functional. The gist of the method: as §2
In assay [16] the test system is Mus musculus. In words: Long-term survivors among 6 mice infected with P388 leukemia, scored on day 60 at 10 mg/kg dose. Type of assay: functional. The gist of the method:
as §2

The test system of assay [17] is Mus musculus. In words: Percent median survival time of mice intraperitoneally injected with P388 leukemia was determined from tested at 10 mg/kg at day1 dose to that of control. Type of assay: functional. The procedure, abridged: (§3)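 P388 leukemia in B6D2F1 mice (groups of 6–7), 10^6 cells inoculated ip on day 0. Dihydrochloride salts were dissolved in water and given iv on day 1 or on days 1, 5, 9. Three doses were tested, then five if active. %T/C = median survival treated/control × 100, reported at the optimal dose (no toxic death, weight loss <20%), from one or two representative experiments.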

In assay [18] the test system is Mus musculus. In words: Percent median survival time of mice intraperitoneally injected with P388 leukemia was determined from tested at 5 mg/kg at day1,5,9 dose to that of control. Type of assay: functional. To be noted: route intraperitoneal. The gist of the method: as §3
Assay [19] deals with Mus musculus. In words: Percent median survival time of mice injected with B16 melanoma, at a intraperitoneal compound dose of 20 mg/kg.
The subject of assay [20] is Mus musculus. The experiment in a line: Long-term survivors among 7 mice infected with B16 melanoma, scored on day 90 at 160 mg/kg dose on day 1. Format: functional.
Assay [21] relates to Mus musculus. The experiment in a line: Long-term survivors among 7 mice infected with P388 leukemia, scored on day 60 at 160 mg/kg dose on day 1. Type of assay: functional. The gist of the method: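 B6D2F1 mice in groups of 6–7 received 10^6 P388 cells ip on day 0. Dihydrochloride salts dissolved in water were injected iv on day 1 or on days 1, 5 and 9, at three doses and then five. Read-outs were % T/C (median survival treated/control × 100) and long-term survivors on day 60, both at the optimal dose (no toxic death, weight loss <20%).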

For assay [22], the system named is Mus musculus. The experiment in a line: Percent median survival time of mice injected with P388 leukemia, at a subcutaneous compound dose of 160 mg/kg. Format: functional.

The text below walks through data of ChEMBL document CHEMBL1132144, “Synthesis of 9-O-substituted derivatives of 9-hydroxy-5, 6-dimethyl-6H-pyrido[4,3-b]carbazole-1-carboxylic acid (2-(dimethylamino)ethyl)amide and their 10- and 11-methyl analogues with improved antitumor activity” (J Med Chem, 1999).

Values joined by “and” are separate entries in the source; they are usually repeats but may differ in a detail not shown here. Identical values can stand only once.

Consider `Cc1c2ccnc(C(=O)NCCN(C)C)c2cc2c3cc(OC(=O)CCCC(=O)O)ccc3n(C)c12`, for which the concentration for half-maximal inhibition (IC50) (in general, the concentration needed to halve the response being measured) with B16 worked out at 0.0148 µM; in the assay on L1210, 0.0197 µM. Further, the results for the LTS in the assay on Mus musculus [1] and with Mus musculus [3] were 4 and 2, respectively. Further, the T/C (in general, the result in the treated group divided by that in the control group, in per cent) is more than 590% in the assay with Mus musculus [2], more than 582% in the assay with Mus musculus [4] and 196% in the assay on Mus musculus [5].
`Cc1c2ccnc(C(=O)NCCN(C)C)c2cc2c3cc(O)ccc3n(C)c12`: the results for the IC50 in the assay on B16 and in the assay with L1210 were 0.0054 µM and 0.0131 µM, respectively. Also, the values for the LTS with Mus musculus [6], in the assay on Mus musculus [7] and in the assay on Mus musculus [8] were 0, 7 and 0, respectively. The T/C with Mus musculus [9] is recorded as 174%; with Mus musculus [10] it was 227%; in the assay on Mus musculus [11] it was more than 541%.
`Cc1c2ccnc(C(=O)NCCN(C)C)c2cc2c3cc(OC(=O)c4cccnc4)ccc3n(C)c12`: the IC50 was determined as 0.0023 µM in the assay on B16 and 0.0745 µM in the assay with L1210. Also, the LTS in the assay on Mus musculus [12] and in the assay with Mus musculus [14] was 0 each time. Also, the T/C in the assay with Mus musculus [13] is 199% and 283%; in the assay on Mus musculus [5], 190%.
Take `Cc1c2ccnc(C(=O)NCCN(C)C)c2cc2c3cc(OC(=O)N(C)c4ccccc4)ccc3n(C)c12`: the concentration for half-maximal inhibition (IC50) in the assay on B16 was 1.37 µM; in the assay with L1210, 1.17 µM. Further, the LTS in the assay on Mus musculus [15] and in the assay on Mus musculus [16] was 0 throughout. Moreover, the results for the T/C in the assay with Mus musculus [17], in the assay on Mus musculus [18] and in the assay with Mus musculus [19] were 100%, 106% and 101%, respectively.
For the molecule `Cc1c2ccnc(C(=O)NCCN(C)C)c2cc2c3cc(OC(=O)CCCCCCC(=O)O)ccc3n(C)c12`, the figures for the 50% inhibitory concentration (IC50) with B16 and in the assay on L1210 were 0.0031 µM and 0.0532 µM, respectively. The LTS with Mus musculus [20] and with Mus musculus [21] was 0 in each case. For the same molecule, the T/C is 287% in the assay on Mus musculus [22] and more than 645% with Mus musculus [4].
